Cl transport mod: modulates chloride dependent transport by human KCC2; Q9H2X9; KCC2 cells, thallium flux FluoZin-2 fluorescence; B-score of Tl+ flux slope (higher = more flux/activation; lower = inhibition) at 10 µM; 2.2% of 190,000 active; AID 1456;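 active means thallium flux slope and its plate-corrected score both differing from the plate sample mean at a set confidence after two filtering rounds, in either direction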;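 further: slope of fluorescence scaled to starting intensity during 10 to 20 s after thallium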
KCNQ1 inh: inhibitors of human KCNQ1 potassium channel | P51787 | 1.3% of 310,000 active | CHO-K1 KCNQ1, FluxOR thallium flux fluorescence; hits give high values | B-score at 10 µM;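 active means compounds whose thallium flux B-score, printed positive for inhibition, exceeds three library SD while starting fluorescence stays within three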;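 further: channel opened by potassium depolarization with thallium stimulus after 20 min compound exposure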
KCNK9 block: blocks the human KCNK9 two-pore domain potassium channel; HEK293 KCNK9, FluxOR thallium flux fluorescence; hits give low values; B-score at 10 µM; 1.2% of 310,000 active; AID 488922;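 active means ratio B-score over 3 SD below the library mean, with starting fluorescence within 5 SD of its mean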;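 further: negative B-score means less thallium flux so channel inhibition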
hERG rescue: compounds protecting human hERG from proarrhythmic drug block | Q12809 | CHO-hERG, FluxOR thallium flux, dofetilide IC70 present | activation (rescue from dofetilide block), less the hit threshold, % at 10 µM | 0.51% of 310,000 active;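 active means activation above the mean of controls blocked by dofetilide plus 5 SD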;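 further: thallium influx through hERG after potassium depolarization seen as dye fluorescence rise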
KCNK3 block: human KCNK3 channel inhibition, primary screen; CHO-KCNK3 thallium flux, FluxOR fluorescence; hits give low values; O14649; B-score at 10 µM; 0.84% of 340,000 active; AID 602410;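 active means B-score under library mean minus 4 SD, starting fluorescence ratio at most library mean plus 5 SD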;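 further: more negative B-score means stronger inhibition of thallium flux through KCNK3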
Target sequence (O14649 whole entry, looked up): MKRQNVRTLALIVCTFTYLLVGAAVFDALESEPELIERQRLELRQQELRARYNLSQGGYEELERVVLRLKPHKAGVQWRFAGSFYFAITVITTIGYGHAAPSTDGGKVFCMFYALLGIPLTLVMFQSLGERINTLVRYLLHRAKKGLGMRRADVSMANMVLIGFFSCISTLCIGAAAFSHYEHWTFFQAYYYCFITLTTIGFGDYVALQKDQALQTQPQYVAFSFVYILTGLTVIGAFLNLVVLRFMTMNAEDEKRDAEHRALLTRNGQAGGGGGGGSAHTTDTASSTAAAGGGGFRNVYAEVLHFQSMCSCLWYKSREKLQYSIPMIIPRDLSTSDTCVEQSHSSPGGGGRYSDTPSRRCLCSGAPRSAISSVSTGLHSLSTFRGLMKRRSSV
KCNQ1 act: potentiates or activates the human KCNQ1 potassium channel. CHO-K1 KCNQ1, thallium flux FluxOR fluorescence; hits give high values. AID 2648. B-score at 10 µM. 0.35% of 310,000 active. P51787;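 active means fluorescence ratio B-score, a plate-corrected score, at least three library SD, with initial intensity B-score within 5 SD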
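Assay system: CHO-K1 cells stably expressing KCNQ1. Medium: assay buffer for compound exposure, DMSO matched across wells. Timing: 37 °C overnight plating, 90-min dark dye load, 20-min compound pretreatment. Signal: kinetic FluxOR fluorescence, 10 s baseline plus 110 s post-stimulus.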
KCNK3 confirm: human KCNK3 channel inhibition, confirmation assay. shares compounds with KCNK3 block. CHO-KCNK3 thallium flux, FluxOR fluorescence; 0% buffer, 100% carvedilol maximal block. ratio percent of control, % at 10 µM. 99% of 2,400 active. AID 651638;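 active means ratio percent of control, averaged over triplicates, above buffer control mean plus 5 SD, cut at about 64% in these data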;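 further: ratio is the fluorescence rise from min to max over baseline after thallium stimulus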
KCNK3 uninduced: counter-screen for KCNK3 inhibitors: effect in non-induced cells | 40% of 2,400 active | shares compounds with KCNK3 block | thallium flux ratio (lower = more inhibition) at 10 µM | non-induced KCNK3 parental cells, FluxOR thallium flux; hits give low values;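 active means thallium flux ratio, averaged over three wells, more than 5 SD below the buffer control mean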;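 further: host cells are CHO cells without KCNK3 induction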
Numbers stand for hits; . = inactive; / = no result given. Shown are actives, neighbours in structure and some others; about 4.1% of the full set was active somewhere.

SMILES	Cl transport mod	KCNQ1 inh	KCNK9 block	hERG rescue	KCNK3 block	KCNQ1 act	KCNK3 confirm	KCNK3 uninduced
COc1ccc(C(=O)COC(=O)c2cccnc2SC)cc1	.	.	.	.	.	.	/	/
COc1ccccc1/C=C/C(=O)c1ccc(Cl)cc1	/	.	.	.	.	.	/	/
COC(=O)c1cccnc1-n1c(=O)c2cccnc2n(Cc2ccc(Cl)cc2)c1=O	.	.	.	.	.	.	/	/
Cc1cc(N2CCCC2)c(F)cc1/C=C\[N+](=O)[O-]	.	.	.	.	-10	.	128	0.099
Cc1cccc(NC(=O)CSCC(=O)Nc2ccccc2N2CCCCC2)c1	/	.	.	.	.	.	/	/
CCN(CC)c1ccc(/C=N/N2CCN(Cc3ccccc3Cl)CC2)c(O)c1	.	.	.	.	.	.	/	/
CCc1nnc(NC(=O)C2CCN(C(=O)c3ccco3)CC2)s1	/	.	.	.	-8.8	.	81	.
CNc1sc(C(=O)c2cccs2)c(N)c1-c1nc2ccccc2s1	.	.	.	.	.	.	/	/
Cc1cccc(C(=O)NCC(=O)OCCOc2ccccc2Cl)c1	/	.	.	.	-9.1	.	86	.
COc1ccc2c(c1)C(=O)N1[C@H]3c4cc(Br)ccc4OC[C@@H]3[C@H](c3ccccc3)[C@]1(C)C(=O)N2	/	/	/	/	.	/	/	/
CCOC(=O)[C@H]1[C@H]2COc3ccc(Br)cc3[C@@H]2N2C(=O)N(c3ccccc3)C(=O)[C@@]12C	/	/	/	/	.	/	/	/
O=c1[nH]c([N+](=O)[O-])nn1C(c1ccccc1)c1ccccc1	/	.	.	.	-10	.	.	.
COc1ccc(OC)c(-c2cc(C(=O)Nc3ccccc3C(N)=O)c3ccccc3n2)c1	/	.	.	.	-9.3	.	111	0.14
N#Cc1cc2c(nc1SCC(O)CS(=O)(=O)Cc1ccc(Cl)cc1)CCCC2 (stereo not drawn)	.	.	.	.	-11	.	109	0.15
CN(Cc1cccc([N+](=O)[O-])c1)Cc1cccc2ccccc12	/	6	-6.8	.	-11	.	114	0.15
COC(=O)C1=C(C)NC(C)=C(C(=O)OCC2CCCO2)C1c1ccc(Cl)c([N+](=O)[O-])c1 (stereo not drawn)	/	.	.	.	.	.	/	/
COc1ccccc1NC(=O)Cn1cc(C(=O)C(=O)N2CCOCC2)c2ccccc21	/	.	.	.	.	.	/	/
O=C(CNC1CCCCCC1)Nc1ccccc1N1CCCCC1	.	.	.	.	.	.	/	/
CC(=O)C[C@@H](O)CC(=O)[C@H]1OC(=O)CCCCCCCCc2ccccc21	/	/	/	/	.	/	/	/
COc1ccc(C=C2SC(=S)NC2=O)c(OC)c1OC	/	/	/	/	.	/	/	/
COC(=O)C1CCN(c2nc3ccccc3nc2C(C#N)C(=O)OCC(C)C)CC1 (stereo not drawn)	/	.	-6.8	.	.	.	117	0.15
CC(=O)Nc1cccc(NC(=O)CSc2ncc(-c3ccc(Cl)cc3)n2Cc2ccco2)c1	.	7	.	.	-11	.	119	0.14
CCCC1=NN2C(=N)/C(=C\c3cc(C)n(Cc4ccccc4)c3C)C(=O)N=C2S1	.	.	.	.	.	.	/	/
O=C(CCCN1C(=O)/C(=C/c2ccccc2)SC1=S)N1CCOCC1	/	.	.	.	.	.	/	/
Cc1ccc(C(=O)COc2cc(O)c3c(=O)cc(-c4ccccc4)oc3c2)cc1	/	.	.	.	.	.	/	/
SMILES	Cl transport mod	KCNQ1 inh	KCNK9 block	hERG rescue	KCNK3 block	KCNQ1 act	KCNK3 confirm	KCNK3 uninduced
O=C(N1CCCC1)C12CC3CCC(CC(C3)C1)C2	.	.	.	.	-12	.	86	.
CC1OC(Nc2ccc(OC(F)(F)F)cc2)C(O)C(O)C1O (stereo not drawn)	/	.	.	.	.	.	/	/
CC(=O)N1c2ccc(S(=O)(=O)N3CCC(C(=O)N4CCN(c5cc(Cl)ccc5C)CC4)CC3)cc2CC1C (stereo not drawn)	/	6	.	.	-9.5	.	108	.
COC(=O)C1=C(C)NC(C)=C(C(=O)OCC2CCCO2)C1c1cccc(Cl)c1 (stereo not drawn)	/	.	.	.	-11	.	117	.
COc1cc(OC)cc(C(=O)N[C@H](C(=O)Nc2nc(-c3ccc(F)c(F)c3)cs2)C(C)C)c1	.	.	.	.	-11	.	100	.
Cc1ccc(OCCN2CCN(C(=O)CCC(=O)Nc3nnc(CC(C)C)s3)CC2)cc1	.	.	.	.	.	.	/	/
CCc1nnc(NC(=O)C2CC(=O)N(Cc3ccco3)C2)s1 (stereo not drawn)	/	.	.	.	.	.	/	/
